{
  "source": "ChEMBL document CHEMBL4014314",
  "about": "“Rational Design of Bisubstrate-Type Analogues as Inhibitors of DNA Methyltransferases in Cancer Cells” (J Med Chem, 2017)",
  "key": {"[1]": {"biological_target": "T1, DNA (cytosine-5)-methyltransferase 3A (Homo sapiens, UniProt Q9Y6K1)", "T1 sequence (Q9Y6K1 whole entry, looked up, the tested form may be a part)": "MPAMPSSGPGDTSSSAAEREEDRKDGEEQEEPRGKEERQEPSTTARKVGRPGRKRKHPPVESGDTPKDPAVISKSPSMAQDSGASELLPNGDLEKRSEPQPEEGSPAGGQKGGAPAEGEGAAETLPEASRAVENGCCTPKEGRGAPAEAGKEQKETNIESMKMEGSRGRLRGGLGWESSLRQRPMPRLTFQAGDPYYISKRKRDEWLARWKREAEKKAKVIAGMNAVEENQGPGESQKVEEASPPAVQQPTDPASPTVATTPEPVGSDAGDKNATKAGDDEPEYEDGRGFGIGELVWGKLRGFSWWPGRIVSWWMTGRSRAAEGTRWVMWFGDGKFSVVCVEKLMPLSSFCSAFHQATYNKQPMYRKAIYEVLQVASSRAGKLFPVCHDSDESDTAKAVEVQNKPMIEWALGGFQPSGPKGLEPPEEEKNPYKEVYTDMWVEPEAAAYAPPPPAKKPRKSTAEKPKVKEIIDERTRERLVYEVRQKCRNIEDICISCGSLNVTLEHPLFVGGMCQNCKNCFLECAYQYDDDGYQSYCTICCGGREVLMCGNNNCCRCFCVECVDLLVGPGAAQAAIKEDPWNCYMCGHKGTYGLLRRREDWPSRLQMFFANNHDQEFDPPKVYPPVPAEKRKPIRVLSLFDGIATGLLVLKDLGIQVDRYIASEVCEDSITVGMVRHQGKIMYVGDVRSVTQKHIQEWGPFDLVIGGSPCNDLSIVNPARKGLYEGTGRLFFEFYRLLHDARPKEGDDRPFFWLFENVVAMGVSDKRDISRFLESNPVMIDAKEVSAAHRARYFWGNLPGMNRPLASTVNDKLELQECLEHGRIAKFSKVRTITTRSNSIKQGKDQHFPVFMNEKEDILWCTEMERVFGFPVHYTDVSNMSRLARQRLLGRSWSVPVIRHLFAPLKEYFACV", "experiment": "Inhibition of human DNMT3A catalytic domain using AdoMet assessed as reduction of methylation in 5'-biotin/3' 6-carboxyfluorescein labeled DNA duplex at CpG site after 1 hr by fluorescence assay", "outline": "(§1)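 Human full-length DNMT1 and catalytic DNMT3A tested for methylation of a DNA duplex; the paper gives assay details elsewhere. EC50 from a sigmoid dose-response fit with variable Hill slope; reported as median with SE from at least two independent experiments for DNMT1 and three for DNMT3A; DNMT3A curves run in technical duplicates.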"}, "Homo sapiens [2]": {"organism": "Homo sapiens", "experiment": "Inhibition of DNMT in human KG1 cells assessed as luciferase gene driven CMV promoter demethylation by measuring fold increase in luciferase reactivation at 1 uM after 24 hrs by luciferase reporter gene assay relative to control", "type": "cell-based", "outline": "(§2)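 Leukemia KG-1 cells carrying a stable luciferase gene under a partially methylated CMV promoter, treated in 96-well plates for 24 h. Luciferase signal read by luminescence (Britelite); reactivation fold expressed as ratio to non-treated cells. Mean of three experiments with standard error.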"}, "[3]": {"biological_target": "T2, DNA (cytosine-5)-methyltransferase 1 (Homo sapiens, UniProt P26358)", "T2 sequence (P26358 whole entry)": "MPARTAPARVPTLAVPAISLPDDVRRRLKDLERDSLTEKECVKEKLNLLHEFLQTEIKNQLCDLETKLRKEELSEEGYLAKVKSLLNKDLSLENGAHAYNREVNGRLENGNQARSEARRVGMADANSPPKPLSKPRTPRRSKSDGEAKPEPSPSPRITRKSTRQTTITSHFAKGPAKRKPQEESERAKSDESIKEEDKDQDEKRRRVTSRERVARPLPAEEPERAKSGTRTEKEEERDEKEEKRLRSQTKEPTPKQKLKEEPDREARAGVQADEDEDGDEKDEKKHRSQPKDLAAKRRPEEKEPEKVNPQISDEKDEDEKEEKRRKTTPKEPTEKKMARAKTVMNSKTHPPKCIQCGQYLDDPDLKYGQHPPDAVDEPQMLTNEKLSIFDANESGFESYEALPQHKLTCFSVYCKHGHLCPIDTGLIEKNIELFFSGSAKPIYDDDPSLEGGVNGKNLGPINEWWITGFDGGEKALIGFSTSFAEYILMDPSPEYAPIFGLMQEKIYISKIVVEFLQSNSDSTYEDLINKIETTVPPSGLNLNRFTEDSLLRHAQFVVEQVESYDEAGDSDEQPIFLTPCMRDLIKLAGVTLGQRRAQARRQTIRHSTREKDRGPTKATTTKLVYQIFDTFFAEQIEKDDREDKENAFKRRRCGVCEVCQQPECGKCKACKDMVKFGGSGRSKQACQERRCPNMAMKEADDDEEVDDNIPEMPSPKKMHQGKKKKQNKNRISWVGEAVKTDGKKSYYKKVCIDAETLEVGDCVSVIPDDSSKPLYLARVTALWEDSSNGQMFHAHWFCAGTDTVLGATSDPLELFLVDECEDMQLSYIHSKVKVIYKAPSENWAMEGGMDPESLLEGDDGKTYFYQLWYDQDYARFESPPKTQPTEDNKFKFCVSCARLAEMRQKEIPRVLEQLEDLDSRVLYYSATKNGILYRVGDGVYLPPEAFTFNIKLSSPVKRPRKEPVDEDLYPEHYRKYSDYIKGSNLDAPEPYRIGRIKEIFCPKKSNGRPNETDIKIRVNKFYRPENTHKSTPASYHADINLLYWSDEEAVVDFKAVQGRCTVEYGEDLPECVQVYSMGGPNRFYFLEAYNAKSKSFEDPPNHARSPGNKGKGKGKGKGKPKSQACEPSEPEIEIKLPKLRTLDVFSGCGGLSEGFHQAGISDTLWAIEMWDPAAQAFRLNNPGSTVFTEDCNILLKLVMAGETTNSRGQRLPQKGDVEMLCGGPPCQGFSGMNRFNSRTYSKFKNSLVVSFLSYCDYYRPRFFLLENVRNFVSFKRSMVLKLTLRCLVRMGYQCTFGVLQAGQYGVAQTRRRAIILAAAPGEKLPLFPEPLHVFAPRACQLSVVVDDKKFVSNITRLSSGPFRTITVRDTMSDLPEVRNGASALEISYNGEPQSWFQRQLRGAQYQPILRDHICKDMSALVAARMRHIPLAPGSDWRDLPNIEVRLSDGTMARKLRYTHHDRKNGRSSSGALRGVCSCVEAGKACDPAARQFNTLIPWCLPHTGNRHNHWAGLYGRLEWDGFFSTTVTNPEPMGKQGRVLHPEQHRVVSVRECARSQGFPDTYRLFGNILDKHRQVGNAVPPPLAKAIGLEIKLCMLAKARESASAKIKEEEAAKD", "experiment": "Inhibition of full length His-tagged human DNMT1 using SAM/[methyl-3H]SAM assessed as reduction of methylation in biotinylated hemimethylated DNA duplex after 1 hr by scintillation counting method", "outline": "as §1"}, "[4]": {"experiment": "Binding affinity to 265 bp pBS DNA at 0.01 to 10 uM after 15 mins using 3'-end labeled using alpha-[32P]-dATP by DNase I footprinting assay"}, "Homo sapiens [5]": {"organism": "Homo sapiens", "experiment": "Inhibition of DNMT in human KG1 cells assessed as luciferase gene driven CMV promoter demethylation by measuring fold increase in luciferase reactivation at 5 uM after 24 hrs by luciferase reporter gene assay relative to control", "type": "cell-based", "outline": "as §2"}, "[6]": {"experiment": "Binding affinity to 5'-TATATACGTACGGTGTTTTCACCGTACGTATATA-3' CpG site hairpin duplex DNA (unknown origin) assessed as change in melting temperature at 10 uM"}, "[7]": {"experiment": "Binding affinity to 117 bp pBS DNA at 0.01 to 10 uM after 15 mins using 3'-end labeled using alpha-[32P]-dATP by DNase I footprinting assay"}, "Homo sapiens [8]": {"organism": "Homo sapiens", "experiment": "Inhibition of DNMT in human KG1 cells assessed as CpG site demethylation at CMV promoter at 5 uM after 24 hrs by NOMe-Seq method relative to control", "type": "cell-based", "outline": "(§3)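 CMV-luc KG-1 acute myeloid leukemia cells in RPMI-1640 with 10% FCS, seeded 2 × 10^5/mL and treated for 24 h at 1 or 5 μM. NOMe-Seq: bisulfite conversion, CMV promoter PCR (40 cycles), cloning and sequencing. CpG methylation and GpC accessibility expressed as ratio of percentage methylated cytosines in treated versus untreated sample.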"}, "[9]": {"biological_target": "T1, DNA (cytosine-5)-methyltransferase 3A", "experiment": "Inhibition of human DNMT3A catalytic domain using AdoMet assessed as reduction of methylation in 5'-biotin/3' 6-carboxyfluorescein labeled DNA duplex at CpG site at 10 uM after 1 hr by fluorescence assay relative to control"}, "KG-1": {"tested_on": "KG-1", "experiment": "Toxicity in human KG1 cells assessed as effect on cell viability at 5 uM after 24 hrs by ATPLite assay", "type": "cell-based", "settings": "kg-1, 24 h"}, "Homo sapiens [10]": {"organism": "Homo sapiens", "experiment": "Inhibition of DNMT in human HCT116 cells assessed as demethylation of CDKN2A promoter at 100 nM after 7 days by COBRA analysis relative to control", "type": "cell-based", "outline": "(§4)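 HCT116 colon cancer cells in MEM with HEPES, L-glutamine and 10% FCS, 37 °C, 5% CO2; seeded 1 × 10^5/mL, treated for 3 or 7 days at 100 nM. Bisulfite-converted DNA amplified at the CDKN2A promoter, then digested with BsiEI at 60 °C for 90 min (COBRA); bands quantified on 2% agarose gel. Methylation given as ratio to untreated cells; at least two independent experiments, standard errors.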"}, "Homo sapiens [11]": {"organism": "Homo sapiens", "experiment": "Inhibition of DNMT in human KG1 cells assessed as increase in DNA accessibility by opening the chromatin at 5 uM after 24 hrs by NOMe-Seq method relative to control", "type": "cell-based", "parameters": "scale not given: the % may be the effect or the level left", "outline": "as §3"}, "[12]": {"biological_target": "T2, DNA (cytosine-5)-methyltransferase 1", "experiment": "Inhibition of full length His-tagged human DNMT1 using SAM/[methyl-3H]SAM assessed as reduction of methylation in biotinylated hemimethylated DNA duplex at 100 uM after 1 hr by scintillation counting method relative to control"}, "[13]": {"experiment": "Binding affinity to 5'-TATATACGTACTGTGTTTTCACAGTACGTATATA-3' CpG site hairpin duplex DNA (unknown origin) assessed as change in melting temperature at 10 uM"}, "Homo sapiens [14]": {"organism": "Homo sapiens", "experiment": "Inhibition of DNMT in human KG1 cells assessed as nucleosome occupancy at CMV promoter by measuring increase in luciferase signal at 5 uM after 24 hrs by NOMe-Seq method relative to control", "type": "cell-based"}, "[15]": {"biological_target": "T1, DNA (cytosine-5)-methyltransferase 3A", "experiment": "Inhibition of human DNMT3A catalytic domain using AdoMet assessed as reduction of methylation in 5'-biotin/3' 6-carboxyfluorescein labeled DNA duplex at CpG site at 32 uM after 1 hr by fluorescence assay relative to control"}, "Homo sapiens [16]": {"organism": "Homo sapiens", "experiment": "Inhibition of DNMT in human HCT116 cells assessed as demethylation of CDKN2A promoter at 100 nM after 3 days by COBRA analysis relative to control", "type": "cell-based", "outline": "as §4"}, "[17]": {"biological_target": "T2, DNA (cytosine-5)-methyltransferase 1", "experiment": "Inhibition of full length His-tagged human DNMT1 using SAM/[methyl-3H]SAM assessed as reduction of methylation in biotinylated hemimethylated DNA duplex at 32 uM after 1 hr by scintillation counting method relative to control"}, "Homo sapiens [18]": {"organism": "Homo sapiens", "experiment": "Inhibition of DNMT in human HCT116 cells assessed as induction of CDKN2A mRNA expression at 100 nM after 7 days by RT qPCR method relative to control", "type": "cell-based", "outline": "(§5)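 HCT116 cells seeded 1 × 10^5/mL and exposed to 100 nM for 3 or 7 days. CDKN2A mRNA quantified by RT-qPCR with SYBR chemistry: 95 °C 30 s, then 40 cycles of 95 °C 5 s and 60 °C 30 s, followed by a melt curve. Expressed as fold change relative to untreated cells; at least two independent experiments, standard errors.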"}, "Homo sapiens [19]": {"organism": "Homo sapiens", "experiment": "Inhibition of DNMT in human HCT116 cells assessed as induction of CDKN2A mRNA expression at 100 nM after 3 days by RT qPCR method", "type": "cell-based", "outline": "as §5"}, "Homo sapiens [20]": {"organism": "Homo sapiens", "experiment": "Inhibition of DNMT in human KG1 cells assessed as luciferase gene driven CMV promoter demethylation by measuring luciferase reactivation at 0.1 uM after 24 hrs by luciferase reporter gene assay", "type": "cell-based", "outline": "as §2"}, "Homo sapiens [21]": {"organism": "Homo sapiens", "experiment": "Inhibition of DNMT in human KG1 cells assessed as CpG site demethylation at CMV promoter at 1 uM after 24 hrs by NOMe-Seq method relative to control", "type": "cell-based", "outline": "as §3"}, "Homo sapiens [22]": {"organism": "Homo sapiens", "experiment": "Inhibition of DNMT in human KG1 cells assessed as increase in DNA accessibility by opening the chromatin at 1 uM after 24 hrs by NOMe-Seq method relative to control", "type": "cell-based", "parameters": "scale not given: the % may be the effect or the level left", "outline": "as §3"}, "[23]": {"experiment": "Solubility of the compound in RPMI-1640 medium", "type": "physicochemical"}},
  "note": "Calls of active or inactive are those of the source. No cut-off for these calls is given here.",
  "data": [
    {"smiles": "c1ccc(CCCNc2ncnc3cc(OCC4CCN(CCNc5ccnc6ccccc56)CC4)ccc23)cc1", "values": [
      {"measurement": "EC50", "setting": "[1]", "result": 4.4, "unit": "µM"},
      {"measurement": "fold change (FC)", "setting": "Homo sapiens [2]", "result": 4},
      {"measurement": "EC50", "setting": "[3]", "result": 46, "unit": "µM"},
      {"measurement": "Activity", "setting": "[4]", "result": "inactive"},
      {"measurement": "fold change (FC)", "setting": "Homo sapiens [5]", "result": 4},
      {"measurement": "Activity", "setting": "[6]", "result": "inactive"},
      {"measurement": "Activity", "setting": "[7]", "result": "inactive"},
      {"measurement": "inhibition", "setting": "Homo sapiens [8]", "result": 33, "unit": "%"},
      {"measurement": "inhibition", "setting": "[9]", "result": 81, "unit": "%"},
      {"measurement": "Activity", "setting": "KG-1", "result": "Non-Toxic"},
      {"measurement": "inhibition", "setting": "Homo sapiens [10]", "result": 42, "unit": "%"},
      {"measurement": "Activity", "setting": "Homo sapiens [11]", "result": 77, "unit": "%"},
      {"measurement": "inhibition", "setting": "[12]", "result": 91, "unit": "%"},
      {"measurement": "Activity", "setting": "[13]", "result": "inactive"},
      {"measurement": "fold change (FC)", "setting": "Homo sapiens [14]", "result": 4.7},
      {"measurement": "inhibition", "setting": "[15]", "result": 98, "unit": "%"},
      {"measurement": "inhibition", "setting": "Homo sapiens [16]", "result": 32, "unit": "%"},
      {"measurement": "inhibition", "setting": "[17]", "result": 25, "unit": "%"}
    ]},
    {"smiles": "c1ccc(-c2ccc(CNc3ncnc4cc(OCC5CCN(CCNc6ccnc7ccccc67)CC5)ccc34)cc2)cc1", "values": [
      {"measurement": "fold change (FC)", "setting": "Homo sapiens [18]", "result": 13},
      {"measurement": "EC50", "setting": "[1]", "result": 1.1, "unit": "µM"},
      {"measurement": "fold change (FC)", "setting": "Homo sapiens [2]", "result": 4},
      {"measurement": "EC50", "setting": "[3]", "result": 100, "unit": "µM"},
      {"measurement": "fold change (FC)", "setting": "Homo sapiens [5]", "result": 4},
      {"measurement": "inhibition", "setting": "Homo sapiens [8]", "result": 52, "unit": "%"},
      {"measurement": "Activity", "setting": "Homo sapiens [19]", "result": "inactive"},
      {"measurement": "inhibition", "setting": "[9]", "result": 86, "unit": "%"},
      {"measurement": "Activity", "setting": "KG-1", "result": "Non-Toxic"},
      {"measurement": "inhibition", "setting": "Homo sapiens [20]", "result": "Active"},
      {"measurement": "inhibition", "setting": "Homo sapiens [10]", "result": 71, "unit": "%"},
      {"measurement": "Activity", "setting": "Homo sapiens [11]", "result": 87, "unit": "%"},
      {"measurement": "inhibition", "setting": "[12]", "result": 69, "unit": "%"},
      {"measurement": "fold change (FC)", "setting": "Homo sapiens [14]", "result": 4.2},
      {"measurement": "inhibition", "setting": "[15]", "result": 83, "unit": "%"},
      {"measurement": "inhibition", "setting": "Homo sapiens [16]", "result": 20, "unit": "%"},
      {"measurement": "inhibition", "setting": "[17]", "result": 24, "unit": "%"}
    ]},
    {"smiles": "Nc1ncn([C@H]2C[C@H](O)[C@@H](CO)O2)c(=O)n1", "values": [
      {"measurement": "inhibition", "setting": "Homo sapiens [21]", "result": 50, "unit": "%"},
      {"measurement": "Activity", "setting": "Homo sapiens [22]", "result": 120, "unit": "%"},
      {"measurement": "inhibition", "setting": "Homo sapiens [10]", "result": 80, "unit": "%"},
      {"measurement": "inhibition", "setting": "Homo sapiens [16]", "result": 60, "unit": "%"}
    ]},
    {"smiles": "c1ccc2c(NCCNc3ncnc4cc(OCC5CCN(CCNc6ccnc7ccccc67)CC5)ccc34)cccc2c1", "values": [
      {"measurement": "EC50", "setting": "[1]", "result": 0.3, "unit": "µM"},
      {"measurement": "solubility", "setting": "[23]", "result": "Soluble"},
      {"measurement": "fold change (FC)", "setting": "Homo sapiens [2]", "result": 4},
      {"measurement": "EC50", "setting": "[3]", "result": 20, "unit": "µM"},
      {"measurement": "fold change (FC)", "setting": "Homo sapiens [5]", "result": 4},
      {"measurement": "inhibition", "setting": "[9]", "result": 91, "unit": "%"},
      {"measurement": "inhibition", "setting": "[12]", "result": 94, "unit": "%"},
      {"measurement": "inhibition", "setting": "[15]", "result": 90, "unit": "%"},
      {"measurement": "inhibition", "setting": "[17]", "result": 86, "unit": "%"}
    ]}
  ]
}
